ChEMBL document CHEMBL3593207, “Imidazole clubbed 1,3,4-oxadiazole derivatives as potential antifungal agents” (2015)
≈ marks a conversion by molar mass, not a printed value.

Columns and labels:
Candida albicans [1] = assay: Antifungal activity against Candida albicans ATCC 10261 at MIC after 48 hrs by disc diffusion assay; type: functional
Method in brief: (§1)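 Cells (10^3 cells ml−1) grown in YPD were mixed into molten agar (~40 °C) and poured into 100-mm plates. Filter discs (4 mm) were spotted with 10 µl of compound at 1/2 × MIC, MIC or 2 × MIC. Fluconazole and 1% DMSO were the controls. Plates were incubated at 37 °C for 48 h and inhibition zone diameters recorded in mm.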

Candida tropicalis [2] = assay: Antifungal activity against clinical isolates of Candida tropicalis 2029 at MIC after 48 hrs by disc diffusion assay; type: functional; method in brief: as §1
Candida tropicalis [3] = assay: Cytotoxicity against Candida tropicalis ATCC 750 at MIC after 24 hrs by WST1 assay
Candida albicans [4] = assay: Inhibition of ergosterol biosynthesis in Candida albicans 2779 assessed as ergosterol content at MIC after 16 hrs by spectrophotometer analysis; type: functional; parameters: scale not given: the % may be the effect or the level left
Method in brief: (§2)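 Cells were pelleted and washed, and wet weight taken. Pellets were saponified in 25% alcoholic KOH at 85 °C for 1 h. Sterols were extracted into n-heptane/water. Ergosterol content is expressed relative to untreated control cells.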

Candida albicans [5] = assay: Inhibition of ergosterol biosynthesis in Candida albicans 2323 assessed as ergosterol content at MIC after 16 hrs by spectrophotometer analysis; type: functional; parameters: scale not given: the % may be the effect or the level left; method in brief: as §2
Candida albicans [6] = assay: Antifungal activity against clinical isolates of Candida albicans 2323 at half MIC after 48 hrs by disc diffusion assay; type: functional; method in brief: as §1
Candida tropicalis [7] = assay: Antifungal activity against clinical isolates of Candida tropicalis 2356 at MIC after 48 hrs by disc diffusion assay; type: functional; method in brief: as §1
Candida tropicalis [8] = assay: Inhibition of ergosterol biosynthesis in Candida tropicalis 2029 assessed as ergosterol content at MIC after 16 hrs by spectrophotometer analysis; type: functional; parameters: scale not given: the % may be the effect or the level left; method in brief: as §2
Candida albicans [9] = assay: Antifungal activity against clinical isolates of Candida albicans 2367 at half MIC after 48 hrs by disc diffusion assay; type: functional; method in brief: as §1
Candida albicans [10] = assay: Antifungal activity against clinical isolates of Candida albicans 2367 at 2 times MIC after 48 hrs by disc diffusion assay; type: functional; method in brief: as §1
Candida albicans [11] = assay: Inhibition of ergosterol biosynthesis in Candida albicans ATCC 10261 assessed as ergosterol content at 1/2 MIC after 16 hrs by spectrophotometer analysis; type: functional; parameters: scale not given: the % may be the effect or the level left; method in brief: as §2
Candida tropicalis [12] = assay: Inhibition of ergosterol biosynthesis in Candida tropicalis ATCC 750 assessed as ergosterol content at 1/2 MIC after 16 hrs by spectrophotometer analysis; type: functional; parameters: scale not given: the % may be the effect or the level left; method in brief: as §2
Candida tropicalis [13] = assay: Antifungal activity against Candida tropicalis ATCC 750 at half MIC after 48 hrs by disc diffusion assay; type: functional; method in brief: as §1
Candida albicans [14] = assay: Antifungal activity against Candida albicans ATCC 10261 at 2 times MIC after 48 hrs by disc diffusion assay; type: functional; method in brief: as §1
Candida albicans [15] = assay: Antifungal activity against clinical isolates of Candida albicans 2779 by broth microdilution assay; type: functional
Method in brief: (§3)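 CLSI M27-A3 broth microdilution. Compounds diluted to 1 mg/ml in 1% DMSO. Fluconazole (1 mg/ml) served as positive control, 1% DMSO as vehicle control, with media and culture controls. Triplicate at each concentration, repeated thrice. Inocula came from YPDA stocks subcultured in broth for 48 h at 37 °C.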

Candida tropicalis [16] = assay: Antifungal activity against clinical isolates of Candida tropicalis 2029 by broth microdilution assay; type: functional; method in brief: as §3
Candida albicans [17] = assay: Antifungal activity against clinical isolates of Candida albicans 2779 at 2 times MIC after 48 hrs by disc diffusion assay; type: functional; method in brief: as §1
Candida albicans [18] = assay: Antifungal activity against clinical isolates of Candida albicans 2323 at MIC after 48 hrs by disc diffusion assay; type: functional; method in brief: as §1
Candida tropicalis [19] = assay: Antifungal activity against clinical isolates of Candida tropicalis 2356 at 2 times MIC after 48 hrs by disc diffusion assay; type: functional; method in brief: as §1
Candida albicans [20] = assay: Antifungal activity against clinical isolates of Candida albicans 2779 at MIC after 48 hrs by disc diffusion assay; type: functional; method in brief: as §1
Candida albicans [21] = assay: Antifungal activity against clinical isolates of Candida albicans 2367 by broth microdilution assay; type: functional; method in brief: as §3
Candida albicans [22] = assay: Inhibition of ergosterol biosynthesis in Candida albicans 2367 assessed as ergosterol content at MIC after 16 hrs by spectrophotometer analysis; type: functional; parameters: scale not given: the % may be the effect or the level left; method in brief: as §2
Candida tropicalis [23] = assay: Antifungal activity against clinical isolates of Candida tropicalis 2356 at half MIC after 48 hrs by disc diffusion assay; type: functional; method in brief: as §1
Candida albicans [24] = assay: Antifungal activity against clinical isolates of Candida albicans 2779 at half MIC after 48 hrs by disc diffusion assay; type: functional; method in brief: as §1
Candida tropicalis [25] = assay: Inhibition of ergosterol biosynthesis in Candida tropicalis 2356 assessed as ergosterol content at MIC after 16 hrs by spectrophotometer analysis; type: functional; parameters: scale not given: the % may be the effect or the level left; method in brief: as §2
Candida tropicalis [26] = assay: Inhibition of ergosterol biosynthesis in Candida tropicalis 2356 assessed as ergosterol content at 1/2 MIC after 16 hrs by spectrophotometer analysis; type: functional; parameters: scale not given: the % may be the effect or the level left; method in brief: as §2
Candida albicans [27] = assay: Inhibition of ergosterol biosynthesis in Candida albicans 2779 assessed as ergosterol content at 1/2 MIC after 16 hrs by spectrophotometer analysis; type: functional; parameters: scale not given: the % may be the effect or the level left; method in brief: as §2
Candida albicans [28] = assay: Antifungal activity against clinical isolates of Candida albicans 2323 by broth microdilution assay; type: functional; method in brief: as §3
Candida albicans [29] = assay: Antifungal activity against Candida albicans ATCC 10261 at half MIC after 48 hrs by disc diffusion assay; type: functional; method in brief: as §1
Candida albicans [30] = assay: Antifungal activity against Candida albicans ATCC 10261 by broth microdilution assay; type: functional; method in brief: as §3
Candida albicans [31] = assay: Antifungal activity against clinical isolates of Candida albicans 2323 at 2 times MIC after 48 hrs by disc diffusion assay; type: functional; method in brief: as §1
Candida tropicalis [32] = assay: Antifungal activity against Candida tropicalis ATCC 750 by broth microdilution assay; type: functional; method in brief: as §3
Candida tropicalis [33] = assay: Inhibition of ergosterol biosynthesis in Candida tropicalis ATCC 750 assessed as ergosterol content at MIC after 16 hrs by spectrophotometer analysis; type: functional; parameters: scale not given: the % may be the effect or the level left
Method in brief: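 Cells were harvested, washed, and wet pellet weight recorded. Pellets were saponified in 3 mL 25% alcoholic KOH at 85 °C for 1 h, then sterols extracted into n-heptane. Ergosterol is expressed relative to untreated control cells.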

Candida tropicalis [34] = assay: Inhibition of ergosterol biosynthesis in Candida tropicalis 2029 assessed as ergosterol content at 1/2 MIC after 16 hrs by spectrophotometer analysis; type: functional; parameters: scale not given: the % may be the effect or the level left; method in brief: as §2
Candida albicans [35] = assay: Antifungal activity against clinical isolates of Candida albicans 2367 at MIC after 48 hrs by disc diffusion assay; type: functional; method in brief: as §1
Candida albicans [36] = assay: Cytotoxicity against Candida albicans ATCC 10261 at MIC after 24 hrs by WST1 assay; type: functional
Method in brief: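 Candida cells were exposed to MIC and sub-MIC levels for 24 h in microplates, then to WST-1/CEC dye for 30 min at 37 °C. Plates were shaken 1 min and the reaction stopped with 1% SDS. Formazan was read at 450 nm. % cytotoxicity = 100 × (cell control − experimental)/cell control. Triplicates, mean ± SD.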

Candida tropicalis [37] = assay: Antifungal activity against Candida tropicalis ATCC 750 at MIC after 48 hrs by disc diffusion assay; type: functional; method in brief: as §1
Candida tropicalis [38] = assay: Antifungal activity against clinical isolates of Candida tropicalis 2356 by broth microdilution assay; type: functional; method in brief: as §3
Candida tropicalis [39] = assay: Antifungal activity against Candida tropicalis ATCC 750 at 2 times MIC after 48 hrs by disc diffusion assay; type: functional; method in brief: as §1
Candida albicans [40] = assay: Inhibition of ergosterol biosynthesis in Candida albicans 2323 assessed as ergosterol content at 1/2 MIC after 16 hrs by spectrophotometer analysis; type: functional; parameters: scale not given: the % may be the effect or the level left; method in brief: as §2
Candida tropicalis [41] = assay: Antifungal activity against clinical isolates of Candida tropicalis 2029 at 2 times MIC after 48 hrs by disc diffusion assay; type: functional; method in brief: as §1
Candida albicans [42] = assay: Inhibition of ergosterol biosynthesis in Candida albicans ATCC 10261 assessed as ergosterol content at MIC after 16 hrs by spectrophotometer analysis; type: functional; parameters: scale not given: the % may be the effect or the level left; method in brief: as §2
Candida albicans [43] = assay: Inhibition of ergosterol biosynthesis in Candida albicans 2367 assessed as ergosterol content at 1/2 MIC after 16 hrs by spectrophotometer analysis; type: functional; parameters: scale not given: the % may be the effect or the level left; method in brief: as §2
Candida tropicalis [44] = assay: Antifungal activity against clinical isolates of Candida tropicalis 2029 at half MIC after 48 hrs by disc diffusion assay; type: functional; method in brief: as §1

## CCc1ccnc(-c2nccn2Cc2nnc(-c3ccc(N)cc3)o2)c1
Candida albicans [1]
  inhibition zone (IZ): 10 mm
Candida tropicalis [2]
  inhibition zone (IZ): 5 mm
Candida tropicalis [3]
  Activity: 80.81%
Candida albicans [4]
  Activity: 81%
Candida albicans [5]
  Activity: 89%
Candida albicans [6]
  inhibition zone (IZ): 0 mm
Candida tropicalis [7]
  inhibition zone (IZ): 4 mm
Candida tropicalis [8]
  Activity: 84%
Candida albicans [9]
  inhibition zone (IZ): 2 mm
Candida albicans [10]
  inhibition zone (IZ): 7 mm
Candida albicans [11]
  Activity: 57%
Candida tropicalis [12]
  Activity: 41%
Candida tropicalis [13]
  inhibition zone (IZ): 5 mm
Candida albicans [14]
  inhibition zone (IZ): 13 mm
Candida albicans [15]
  MIC: 64 µg/mL (≈ 185 µM)
Candida tropicalis [16]
  MIC: 32 µg/mL (≈ 92.4 µM)
Candida albicans [17]
  inhibition zone (IZ): 11 mm
Candida albicans [18]
  inhibition zone (IZ): 4 mm
Candida tropicalis [19]
  inhibition zone (IZ): 7 mm
Candida albicans [20]
  inhibition zone (IZ): 8 mm
Candida albicans [21]
  MIC: 32 µg/mL (≈ 92.4 µM)
Candida albicans [22]
  Activity: 81%
Candida tropicalis [23]
  inhibition zone (IZ): 0 mm
Candida albicans [24]
  inhibition zone (IZ): 1 mm
Candida tropicalis [25]
  Activity: 86%
Candida tropicalis [26]
  Activity: 52%
Candida albicans [27]
  Activity: 42%
Candida albicans [28]
  MIC: 32 µg/mL (≈ 92.4 µM)
Candida albicans [29]
  inhibition zone (IZ): 7 mm
Candida albicans [30]
  MIC: 16 µg/mL (≈ 46.2 µM)
Candida albicans [31]
  inhibition zone (IZ): 7 mm
Candida tropicalis [32]
  MIC: 16 µg/mL (≈ 46.2 µM)
Candida tropicalis [33]
  Activity: 98%
Candida tropicalis [34]
  Activity: 44%
Candida albicans [35]
  inhibition zone (IZ): 5 mm
Candida albicans [36]
  Activity: 87.27%
Candida tropicalis [37]
  inhibition zone (IZ): 9 mm
Candida tropicalis [38]
  MIC: 125 µg/mL (≈ 361 µM)
Candida tropicalis [39]
  inhibition zone (IZ): 13 mm
Candida albicans [40]
  Activity: 43%
Candida tropicalis [41]
  inhibition zone (IZ): 8 mm
Candida albicans [42]
  Activity: 98%
Candida albicans [43]
  Activity: 45%
Candida tropicalis [44]
  inhibition zone (IZ): 2 mm
